According to PubChem BioAssay:
Records with an inconclusive call do not appear.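 The calls were made as follows, unless noted: active = viability increase at or above a cutoff of the median across tested compounds plus 3 SD (cut at about 8.5% in these data, passing the limit was not always enough); inconclusive = some gains above the cutoff, reason not given; inactive = the rest.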

Tests used:
[1] = OD615 S. cerevisiae growth inhibition, permissive medium, pilot counter-assay, permissive growth control for S. cerevisiae lifespan shortening project (AID 705;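 active = growth inhibition above 25% in both replicates, a cutoff set 3 SD above the mean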); details: OD615, 24 h, at 10 µM, stronger effect = higher value
Summary of the method: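 Timing: 24 h exposure, 30 °C / Material: Saccharomyces cerevisiae strain carrying genetically modified DeaD replicative-lifespan system / Signal: OD at 615 nm / Compound: 10 µM single dose, 0.25% DMSO / Medium: SC raffinose/galactose permissive medium / Evaluation: reduction in yeast growth (OD615)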

[2] = Restrictive medium S. cerevisiae growth inhibition, OD615, pilot screen of yeast lifespan reduction project, restrictive growth control (AID 706;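 active = growth inhibition above a set limit, 3 SD over mean compound inhibition, in both replicates, cut at about 43% in these data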;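 also: modified DeaD lifespan yeast strain shifted to restrictive glucose medium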); details: OD615, 48 h, at 10 µM, stronger effect = higher value
Summary of the method: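 System: Engineered S. cerevisiae DeaD strain | Detection: OD615 | Buffer or medium: CSMM-D glucose medium | Doses: 10 µM compound, 0.25% DMSO | Timing: 4 h pre-growth plus 48 h compound exposure, 30 °C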

[3] = viability gain of MRP-1-high H69AR cells under doxorubicin, pilot screen, MRP-1 activator project, CellTiter-Glo, duplicate (AID 807); details: H69AR viability with doxorubicin, CellTiter-Glo luminescence; at 10 µM; stronger effect = higher value;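 also: compound pretreatment 18-22 h then 72 h combined with doxorubicin; 0% = doxorubicin alone and 100% = vehicle without doxorubicin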
[4] = growth suppression of beta-catenin knockout HCT116, pilot screen, human colon tumor cells (AID 823;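 active = cell viability at or below a set limit in both duplicate runs, the limit being the all-compound median minus 4 SD, cut at about 23% in these data, passing the limit was not always enough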;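 also: 0% = wells killed by 20 µM Hyamine and 100% = untreated DMSO cell wells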); details: CellTiter-Glo, 60 h, at 10 µM, stronger effect = lower value
[5] = growth suppression of PTEN-deleted HCT116, pilot screen, cell-based, HCT116 clonal line, CellTiter-Glo (AID 824;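 active = viability at or below 27.92% in each of two runs, the all-compound median minus 4 SD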;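 also: 0% = 20 µM Hyamine control and 100% = vehicle cell control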); details: 60 h, at 10 µM, stronger effect = lower value
[6] = inhibitors of the yeast RAM network, pilot screen, dse1pr::URA3 reporter, 5-FOA selection (AID 869;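 active = inhibition over a set limit, the all-compound mean plus 3 SD, in both replicate runs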;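 also: 0% = DMSO wells with no growth and 100% = 10 µM 1-NA-PP1 with full growth; RAM network block rescues cells from 5-FOA so hits raise OD615 growth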); details: S. cerevisiae dse1pr::URA3 5-FOA growth, OD615, 2 d; at 10 µM; stronger effect = higher value; strain carries analog-sensitive mutant Cbk1 kinase
[7] = RAM signaling pathway blockade in yeast – S. cerevisiae, Pdr1DBD-CYC8 efflux-inhibited sensitized strain, primary screen (AID 1298;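 active = RAM network inhibition above 8.4% in each of two replicates, 3 SD over the compound average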;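 also: 0% = DMSO untreated cells without growth and 100% = 10 µM 1-NA-PP1 full growth; higher means more yeast growth rescued from 5-FOA killing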); details: S. cerevisiae cbk1-as DSE1-URA3 strain, 5-FOA growth OD615, 2 d; at 50 µM; stronger effect = higher value

CCOC(=O)c1c(-c2ccccc2)c(C(C)=O)c(=O)n(C)c1C
inactive: growth inhibition [1] -19% | growth inhibition [2] -9.79% | viability increase [3] -3.81% | viability [4] 95.9% | viability [5] 94.1% | inhibition [6] 4.63% | RAM network inhibition [7] 1.72%

CCCC(=O)OCCNC(=O)c1cc2ccccc2oc1=O
inactive: growth inhibition [1] -4.39% | growth inhibition [2] 2.19% | viability increase [3] -0.74% | viability [4] 102% | viability [5] 90.2% | inhibition [6] 0.64% | RAM network inhibition [7] 2.41%

COc1ccc(-c2nnc(SCC(=O)NC(C)C)n2CC2CCCO2)cc1OC (stereo unspecified)
inactive: growth inhibition [1] 1.07% | growth inhibition [2] -3.87% | viability increase [3] 0.35% | viability [4] 103% | viability [5] 98.3% | inhibition [6] 1.69% | RAM network inhibition [7] -0.58%

O=C(CSc1nc2c([nH]c3ccccc32)c(=O)n1-c1cccc(Cl)c1)N1CCOCC1
inactive: growth inhibition [1] -16.6% | growth inhibition [2] -12.8% | viability increase [3] -3.3% | viability [4] 79.6% | viability [5] 79.9% | inhibition [6] 1.64% | RAM network inhibition [7] 3.01%

Cc1cccc(-n2c(O)c(C=Nc3ccc4c(c3)OCO4)c3ccccc3c2=O)n1
inactive: growth inhibition [1] 1.54% | growth inhibition [2] -8.37% | viability increase [3] -0.5% | viability [4] 89.3% | viability [5] 80.2% | inhibition [6] 0.93% | RAM network inhibition [7] 2.46%

Cc1cc(OCC(=O)C(C)(C)C)c2c(C)c(C)c(=O)oc2c1
inactive: growth inhibition [1] -18.8% | growth inhibition [2] -20.7% | viability increase [3] -6.01% | viability [4] 79.9% | viability [5] 73.8% | inhibition [6] 0.31% | RAM network inhibition [7] 6.85%

c1ccc2c(c1)OCC(c1csc3ncnc(N4CCOCC4)c13)O2 (stereo unspecified)
inactive: growth inhibition [1] -14.1% | growth inhibition [2] -9.32% | viability increase [3] -3.2% | viability [4] 94.4% | viability [5] 75.7% | inhibition [6] 1.26% | RAM network inhibition [7] 8.63%

COCCNC(=O)CN1C(=O)CSc2cc(S(=O)(=O)N3CCCCCC3)ccc21
inactive: growth inhibition [1] -5.04% | growth inhibition [2] -4.12% | viability increase [3] -1.52% | viability [4] 98.9% | viability [5] 109% | inhibition [6] 2.73% | RAM network inhibition [7] -0.32%

Cc1ccc(N2CC(c3nc4ccccc4[nH]3)CC2=O)c(C)c1 (stereo unspecified)
inactive: growth inhibition [1] -14.1% | growth inhibition [2] -17% | viability increase [3] 0.06% | viability [4] 107% | viability [5] 94.4% | inhibition [6] 1.45% | RAM network inhibition [7] 0.01%

COc1ccc(C2CC(=O)N3CN(c4ccc(C)c(Cl)c4)CSC3=C2C#N)cc1 (stereo unspecified)
inactive: growth inhibition [1] 5.58% | growth inhibition [2] 21.9% | viability increase [3] -5.36% | viability [4] 90.1% | viability [5] 89.5% | inhibition [6] 0.91% | RAM network inhibition [7] -1.96%

CCCc1cc(C(=O)Nc2cc(Br)ccc2O)no1
inactive: growth inhibition [1] -4.99% | growth inhibition [2] -3.92% | viability increase [3] -4.83% | viability [4] 89% | viability [5] 88.1% | inhibition [6] 2.76% | RAM network inhibition [7] 5.97%

CC1(C)Nc2ccccc2N(CCC(=O)N2CCOCC2)C1=O
inactive: growth inhibition [1] -13.2% | growth inhibition [2] 0.485% | viability increase [3] -0.6% | viability [4] 92.9% | viability [5] 96.4% | inhibition [6] 0.905% | RAM network inhibition [7] 2.81%

COc1ccc(CC(=O)N2CCN=C2SC)cc1
inactive: growth inhibition [1] 3.24% | growth inhibition [2] -0.34% | viability increase [3] 1.06% | viability [4] 99.3% | viability [5] 103% | inhibition [6] 1.54% | RAM network inhibition [7] 0.48%

COc1ccc(CN=CC2=C(O)CNC2=O)cc1OC
inactive: growth inhibition [1] -12% | growth inhibition [2] -8.51% | viability increase [3] -0.57% | viability [4] 99.8% | viability [5] 103% | inhibition [6] 1.47% | RAM network inhibition [7] 5.81%

CC(C)(C)c1ccc(NC(=O)NCc2ccco2)cc1
inactive: growth inhibition [1] -8.65% | growth inhibition [2] 2.62% | viability increase [3] -5% | viability [4] 63.8% | viability [5] 64.5% | inhibition [6] 1.23% | RAM network inhibition [7] -0.31%

Nc1c(S(=O)(=O)c2ccccc2)c2nc3ccccc3nc2n1/N=C/c1ccco1
inactive: growth inhibition [1] -7.84% | growth inhibition [2] -8.93% | viability increase [3] -5.63% | viability [4] 51.5% | viability [5] 52% | inhibition [6] 2.34% | RAM network inhibition [7] 4.98%

CCn1cc(C2=NC(c3ccccc3)CO2)c2ccccc21 (stereo unspecified)
inactive: growth inhibition [1] -11% | growth inhibition [2] -8.14% | viability increase [3] -4.95% | viability [4] 91.6% | viability [5] 83.3% | inhibition [6] 1.46% | RAM network inhibition [7] 0.69%

Cc1ccc(-c2n[nH]c(=S)n2C)cc1
inactive: growth inhibition [1] -2.22% | growth inhibition [2] 11.2% | viability increase [3] -1.46% | viability [4] 97.5% | viability [5] 101% | inhibition [6] 2.21% | RAM network inhibition [7] 3.7%
